In data set [1] the test system is 8 cardiac ion channels. Particulars: ref Martinez-Botella et al., 2017; cited from earlier work.
The target in data set [2] is T1, α4β3δ GABAA receptor (Homo sapiens, UniProt P28472+P48169). Briefly: Whole cell patch clamp, GABA-evoked currents, α4β3δ in CHO cells. In kind it is cell-based. The method in brief: (§1)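 Whole-cell patch clamp at −80 mV in Ltk cells (stable α1β2γ2, n = 7; α2β2γ2, n = 3) or CHO cells (transient α4β3δ, n = 6). Each cell received test compound (0.1% DMSO) sequentially at 0.01–10 μM, 30 s before each 2 s pulse of 2 μM GABA. Gravity-fed perfusion, exchange within 300–500 ms. For δ-containing cells, DS-2 was applied at the end to confirm δ expression. Potentiation = peak ratio ×100.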
T1 sequence (P48169 36-554): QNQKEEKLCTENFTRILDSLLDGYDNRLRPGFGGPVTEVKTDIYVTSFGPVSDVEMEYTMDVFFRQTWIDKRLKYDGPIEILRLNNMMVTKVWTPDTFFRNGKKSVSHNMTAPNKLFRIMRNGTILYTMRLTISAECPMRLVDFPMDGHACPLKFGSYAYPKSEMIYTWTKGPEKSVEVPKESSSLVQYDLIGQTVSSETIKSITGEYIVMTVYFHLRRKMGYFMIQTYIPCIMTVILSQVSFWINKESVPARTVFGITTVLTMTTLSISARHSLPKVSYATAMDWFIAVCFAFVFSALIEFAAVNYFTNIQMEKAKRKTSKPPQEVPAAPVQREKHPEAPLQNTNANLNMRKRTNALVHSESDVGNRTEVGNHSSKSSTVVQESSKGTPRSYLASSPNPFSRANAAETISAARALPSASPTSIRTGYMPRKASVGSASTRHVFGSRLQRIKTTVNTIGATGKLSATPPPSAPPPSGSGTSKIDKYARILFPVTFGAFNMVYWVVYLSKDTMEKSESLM
T1 sequence (P28472 26-473): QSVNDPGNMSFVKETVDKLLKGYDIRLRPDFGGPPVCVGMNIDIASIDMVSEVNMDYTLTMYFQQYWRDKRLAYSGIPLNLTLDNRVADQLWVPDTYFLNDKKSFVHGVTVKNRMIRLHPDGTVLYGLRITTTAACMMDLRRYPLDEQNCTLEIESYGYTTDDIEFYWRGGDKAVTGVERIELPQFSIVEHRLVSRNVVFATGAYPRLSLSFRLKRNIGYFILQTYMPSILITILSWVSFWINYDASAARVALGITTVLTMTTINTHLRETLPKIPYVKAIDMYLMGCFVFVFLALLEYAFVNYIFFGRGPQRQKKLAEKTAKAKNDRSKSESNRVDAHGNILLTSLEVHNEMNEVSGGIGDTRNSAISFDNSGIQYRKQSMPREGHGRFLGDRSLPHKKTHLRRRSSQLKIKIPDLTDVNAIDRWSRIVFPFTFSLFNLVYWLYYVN
T1 sequence (O14764 17-452 partner limits assumed): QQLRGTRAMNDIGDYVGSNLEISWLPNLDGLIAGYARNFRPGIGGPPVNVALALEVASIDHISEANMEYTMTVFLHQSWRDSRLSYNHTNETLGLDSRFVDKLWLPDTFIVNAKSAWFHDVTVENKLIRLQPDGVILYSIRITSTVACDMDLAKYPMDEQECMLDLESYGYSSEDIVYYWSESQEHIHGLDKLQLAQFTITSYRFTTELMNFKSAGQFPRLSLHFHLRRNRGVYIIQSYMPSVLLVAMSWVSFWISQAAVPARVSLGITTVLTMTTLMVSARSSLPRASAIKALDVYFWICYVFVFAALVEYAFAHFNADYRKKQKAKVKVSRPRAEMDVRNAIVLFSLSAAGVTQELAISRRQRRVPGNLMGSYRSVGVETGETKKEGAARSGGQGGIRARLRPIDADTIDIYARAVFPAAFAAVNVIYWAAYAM
(The patch-clamp technique gives a direct electrical read-out from membranes.)

The subject of data set [3] is dentate granule cells. Kind of data set: Acute hippocampal slice recording, tonic current and sIPSCs after washout. In kind it is cell-based, mouse. Particulars: for tonic current density: 15 min pre-incubation, 30–50 min wash; for sIPSC amplitude / sIPSC decay: after 30–50 min wash. The method in brief: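 Acute brain slices from postnatal day 21 C57 mice were held in a holding chamber with 0.1 or 1 μM test compound for 15 min. They were then perfused (2 mL/min) with oxygenated ACSF for 30–50 min before whole-cell patch clamp of dentate granule cells (n = 6–7). Tonic current is the baseline shift with 100 μM picrotoxin, divided by capacitance. sIPSCs were inspected visually and only single-peak events were kept.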

The conditions of data set [4]: Phase 1, healthy volunteers, ref Hoffmann et al., 2019, cited from earlier work.
Data set [5] is described as follows: Brain and plasma pharmacokinetics after single IP or PO dose. In kind it is in vivo, mouse. Conditions: for time of maximum plasma concentration (Cmax) post dose: CD1 mouse; for Cmax / bioavailability: male, CD-1, mouse, plasma, 10 mg/kg. The procedure, abridged:
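Adult male CD-1 mice received a single 10 mg/kg dose: IP in 15% HP-β-CD or PO in 30% SBECD. Sampling: IP at 0.5–8 h (n = 2 per time point); PO at 0.167–12 h (n = 3 per time point). Plasma (K2 EDTA) and snap-frozen brain were collected. Brain was homogenized in 3 vol PBS, extracted by acetonitrile precipitation with internal standard, and assayed by LC-MS/MS (C18, water:methanol gradient, positive MRM). Brain:plasma ratio from a single point at 1 h.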

In data set [6] the test system is sigma. Conditions: 10 μM, ref Martinez-Botella et al., 2017; cited from earlier work.
Data set [7] has as its target human recombinant α1β1γ2 GABAA receptor (Homo sapiens, UniProt P14867+P18505). Kind of data set: Two electrode voltage clamp, α1β1γ2 in Xenopus oocytes. In kind it is cell-based. The method in brief:
(§2)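 Xenopus oocytes expressing subunit cDNA; two-electrode voltage clamp at −80 mV, 18 °C, superfused with OR2 medium pH 7.4. Submaximal GABA given alone for 15 s, then co-applied with test compound at half-log steps 0.1–10 μM (0.3% DMSO). GABA: 10 μM for α1β1γ2, 3 μM for α6β3δ. n = 3 cells per concentration. Potentiation = peak amplitude with test compound / GABA alone ×100.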
On the technique in general: Two-electrode voltage clamp is typically applied to oocytes expressing channels or transporters.

The target of data set [8] is human recombinant α2β3γ2 GABAA receptor (Homo sapiens, UniProt P28472+P47869). Kind of data set: IonWorks Barracuda patch clamp, α2β3γ2 in HEK cells. In kind it is cell-based. The procedure, abridged:
(§3)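 HEK cells stably expressing human receptors; automated perforated-patch whole-cell recording at −70 mV. Extracellular buffer pH 7.4; KCl-based intracellular solution pH 7.2. Submaximal GABA applied alone, then co-applied with test compound at half-log steps 0.01–30 μM (0.3% DMSO, 0.02% Cremophor); n = 4 per concentration. GABA: 5 μM α1β3γ2, 2 μM α2β3γ2, 12.5 μM α3β3γ2, 2 μM α5β3γ2. Potentiation = peak with test compound / peak with GABA alone ×100.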

Data set [9] addresses human recombinant α5β3γ2 GABAA receptor (Homo sapiens, UniProt P28472+P31644). Kind of data set: IonWorks Barracuda patch clamp, α5β3γ2 in HEK cells. In kind it is cell-based. The procedure, abridged: as §3
In data set [10] the test system is PTZ-induced seizures. Briefly: Pentylenetetrazole-induced seizures. Conditions: vehicle 751 ± 67 s. In kind it is in vivo, mouse.
The subject of data set [11] is transient receptor potential cation channel subfamily V member 1 receptor. Particulars: 10 μM; ref Martinez-Botella et al., 2017; cited from earlier work.
Data set [12] addresses T1, α4β3δ GABAA receptor. Briefly: Synergy with diazepam, α4β3δ in CHO cells. In kind it is cell-based.
Data set [13] addresses human recombinant α1β3γ2 GABAA receptor (Homo sapiens, UniProt P14867+P28472). Kind of data set: IonWorks Barracuda patch clamp, α1β3γ2 in HEK cells. In kind it is cell-based. The method in brief: as §3
Data set [14] addresses human recombinant α3β3γ2 GABAA receptor (Homo sapiens, UniProt P28472+P34903). Kind of data set: IonWorks Barracuda patch clamp, α3β3γ2 in HEK cells. Format: cell-based. The method in brief: as §3
A short description of data set [15]: Plasma and brain concentrations in PTZ behavioral study. In kind it is in vivo. Conditions: mouse, between 0.3 and 1 mg/kg PO. The procedure, abridged: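 Plasma and brain were collected from a subset of PTZ-study mice plus satellite PK mice (n = 3–4 per dose) after PO dosing. Brain was homogenized in 3 vol PBS, extracted by acetonitrile protein precipitation with internal standard, and quantified by LC-MS/MS against a spiked calibration curve.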

Data set [16] concerns β-band EEG power. Briefly: PharmacoEEG, β-band EEG power and sleep/wake. Format: in vivo. Conditions: rat; for sleep time: p < 0.05. The method in brief: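 Adult male Sprague Dawley rats (n = 7 per group) with implanted epidural EEG screw electrodes and EMG were tested after 2 weeks' recovery. After 1 h baseline, they received test compound (0.3, 3 or 20 mg/kg) or vehicle (30% SBECD) PO, followed by 6 h continuous EEG. Sleep/wake was scored in 10 s epochs from EEG/EMG and checked by a blinded expert. Analysis used one-way ANOVA and two-way repeated-measures ANOVA vs vehicle.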

Data set [17] has as its system glycine. Conditions: 10 μM, ref Martinez-Botella et al., 2017; cited from earlier work.
The target of data set [18] is T2, α1β2γ2 GABAA receptor (Homo sapiens, UniProt P14867+P18507+P47870). Kind of data set: Synergy with diazepam, α1β2γ2 in Ltk cells, isobolographic analysis. Format: cell-based. Particulars: for concentration applied alone required to reach 150% effect level: α1β2γ2, isobologram.
T2 sequence (P14867 28-456): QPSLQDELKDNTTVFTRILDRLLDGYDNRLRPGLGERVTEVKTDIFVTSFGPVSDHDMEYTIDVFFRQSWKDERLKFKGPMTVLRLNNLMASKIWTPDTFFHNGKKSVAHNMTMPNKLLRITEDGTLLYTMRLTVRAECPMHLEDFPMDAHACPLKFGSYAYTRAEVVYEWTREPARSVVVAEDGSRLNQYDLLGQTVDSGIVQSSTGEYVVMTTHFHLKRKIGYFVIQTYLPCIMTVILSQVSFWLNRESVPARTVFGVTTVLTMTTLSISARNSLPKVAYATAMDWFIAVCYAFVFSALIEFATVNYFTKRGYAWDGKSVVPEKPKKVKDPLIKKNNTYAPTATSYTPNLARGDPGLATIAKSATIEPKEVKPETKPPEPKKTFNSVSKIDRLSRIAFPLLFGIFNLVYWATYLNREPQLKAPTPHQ
T2 sequence (P47870 25-512 limits assumed): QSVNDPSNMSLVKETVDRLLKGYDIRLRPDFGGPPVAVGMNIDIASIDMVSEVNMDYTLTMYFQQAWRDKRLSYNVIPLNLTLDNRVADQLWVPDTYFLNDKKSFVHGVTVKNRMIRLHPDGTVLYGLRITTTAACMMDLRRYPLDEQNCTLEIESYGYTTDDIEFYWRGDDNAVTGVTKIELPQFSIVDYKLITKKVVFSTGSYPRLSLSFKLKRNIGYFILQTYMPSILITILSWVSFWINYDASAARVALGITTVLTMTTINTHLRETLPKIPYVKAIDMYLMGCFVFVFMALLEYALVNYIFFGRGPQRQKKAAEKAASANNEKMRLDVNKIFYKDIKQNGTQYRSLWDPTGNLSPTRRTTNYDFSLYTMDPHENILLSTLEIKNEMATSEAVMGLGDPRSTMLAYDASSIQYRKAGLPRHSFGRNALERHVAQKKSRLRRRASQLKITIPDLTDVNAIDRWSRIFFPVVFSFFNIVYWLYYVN
T2 sequence (P18507 40-475): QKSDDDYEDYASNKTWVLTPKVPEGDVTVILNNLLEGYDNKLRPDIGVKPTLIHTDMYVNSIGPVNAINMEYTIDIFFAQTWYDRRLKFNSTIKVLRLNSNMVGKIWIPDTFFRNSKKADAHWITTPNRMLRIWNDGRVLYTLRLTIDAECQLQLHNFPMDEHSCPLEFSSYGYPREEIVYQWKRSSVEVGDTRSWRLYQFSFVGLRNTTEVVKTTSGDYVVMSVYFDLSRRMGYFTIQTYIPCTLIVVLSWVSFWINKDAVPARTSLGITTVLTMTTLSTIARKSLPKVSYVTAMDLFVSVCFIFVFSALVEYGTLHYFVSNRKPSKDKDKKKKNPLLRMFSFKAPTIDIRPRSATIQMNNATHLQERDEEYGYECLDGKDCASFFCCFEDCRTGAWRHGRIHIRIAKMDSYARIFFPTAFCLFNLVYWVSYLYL
Data set [19] addresses T2, α1β2γ2 GABAA receptor. Briefly: Whole cell patch clamp, GABA-evoked currents, α1β2γ2 in Ltk cells. In kind it is cell-based. The method in brief: as §1
Data set [20] can be described thus: Plasma concentrations in rats designated for pharmacokinetic analysis. Conditions: rat, po. Format: in vivo.
For data set [21], the target named is human recombinant α2β2γ2 GABAA receptor (Homo sapiens, UniProt P47869+P47870). Briefly: Whole cell patch clamp, GABA-evoked currents, α2β2γ2 in Ltk cells. In kind it is cell-based. The method in brief:
as §1

The test system of data set [22] is other ion channel and hormone receptors, including AMPA and NMDA. Particulars: ref Martinez-Botella et al., 2017; cited from earlier work.
Data set [23] relates to 22 nuclear hormone receptors. Conditions: ref Martinez-Botella et al., 2017; cited from earlier work.
The target in data set [24] is human recombinant α6β3δ GABAA receptor (Homo sapiens, UniProt P28472+Q16445). Briefly: Two electrode voltage clamp, α6β3δ in Xenopus oocytes. Format: cell-based. The procedure, abridged: as §2
For data set [25], the target named is T2, α1β2γ2 GABAA receptor. Kind of data set: P4S concentration-response with and without 200 nM zuranolone, Ltk cells. In kind it is cell-based. Conditions: for EC50: EC50 of P4S, α1β2γ2, Ltk cells. The method in brief: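 Ltk cells stably expressing α1β2γ2; whole-cell patch clamp at −80 mV, n = 11. P4S was applied at 0.1–1000 μM in log steps, with or without a fixed 200 nM test compound. Currents were normalized to the maximum current from a saturating GABA concentration.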

“And” between values parts separate entries of the source, which are not always exact repeats. Equal entries are not always repeated. Bounds are passed on as bounds.

The EC50 is the concentration at which the effect is half-maximal. For orientation: Emax means the maximal effect, on the per cent scale that the assay sets. One may read the Cmax as the highest concentration seen after dosing. The bioavailability is the share of a dose that reaches the circulation, judged against a reference dose that is usually intravenous. Low readings indicate little systemic uptake, high ones much systemic uptake.

Sequence of human recombinant α3β3γ2 GABAA receptor (P34903 29-492): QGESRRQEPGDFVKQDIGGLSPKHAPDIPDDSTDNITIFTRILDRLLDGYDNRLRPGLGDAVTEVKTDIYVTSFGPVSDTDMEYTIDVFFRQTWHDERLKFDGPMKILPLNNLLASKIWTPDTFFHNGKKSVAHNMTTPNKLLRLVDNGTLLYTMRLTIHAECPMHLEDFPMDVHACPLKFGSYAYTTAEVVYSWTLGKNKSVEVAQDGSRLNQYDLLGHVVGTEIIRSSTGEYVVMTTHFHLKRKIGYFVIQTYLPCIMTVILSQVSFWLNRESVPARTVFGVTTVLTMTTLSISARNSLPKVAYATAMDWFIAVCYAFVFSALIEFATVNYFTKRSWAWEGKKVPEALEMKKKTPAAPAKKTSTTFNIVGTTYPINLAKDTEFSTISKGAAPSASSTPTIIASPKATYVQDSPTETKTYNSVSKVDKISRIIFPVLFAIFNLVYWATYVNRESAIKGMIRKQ
Sequence of human recombinant α3β3γ2 GABAA receptor (P28472 26-473): as the sequence (P28472 26-473) above
Sequence of human recombinant α3β3γ2 GABAA receptor (P18507 40-475 partner): as the sequence (P18507 40-475) above
Sequence of human recombinant α1β3γ2 GABAA receptor (P14867 28-456): as the sequence (P14867 28-456) above
Sequence of human recombinant α1β3γ2 GABAA receptor (P28472 26-473): as the sequence (P28472 26-473) above
Sequence of human recombinant α1β3γ2 GABAA receptor (P18507 40-475 partner): as the sequence (P18507 40-475) above
Sequence of human recombinant α5β3γ2 GABAA receptor (P31644 32-462): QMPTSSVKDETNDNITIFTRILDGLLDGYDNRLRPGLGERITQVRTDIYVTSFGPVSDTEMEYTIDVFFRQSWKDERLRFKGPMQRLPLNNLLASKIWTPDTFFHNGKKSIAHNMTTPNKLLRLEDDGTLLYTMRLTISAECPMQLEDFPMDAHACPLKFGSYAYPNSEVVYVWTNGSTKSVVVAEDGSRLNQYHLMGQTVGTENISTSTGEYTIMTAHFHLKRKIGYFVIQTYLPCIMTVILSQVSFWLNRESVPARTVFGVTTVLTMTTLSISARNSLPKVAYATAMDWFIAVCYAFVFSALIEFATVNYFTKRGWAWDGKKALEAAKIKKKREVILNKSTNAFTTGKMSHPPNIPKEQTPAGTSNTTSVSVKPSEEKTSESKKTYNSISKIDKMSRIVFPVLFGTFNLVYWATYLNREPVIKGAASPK
Sequence of human recombinant α5β3γ2 GABAA receptor (P28472 26-473): as the sequence (P28472 26-473) above
Sequence of human recombinant α5β3γ2 GABAA receptor (P18507 40-475 partner): as the sequence (P18507 40-475) above
Sequence of human recombinant α2β3γ2 GABAA receptor (P47869 29-451): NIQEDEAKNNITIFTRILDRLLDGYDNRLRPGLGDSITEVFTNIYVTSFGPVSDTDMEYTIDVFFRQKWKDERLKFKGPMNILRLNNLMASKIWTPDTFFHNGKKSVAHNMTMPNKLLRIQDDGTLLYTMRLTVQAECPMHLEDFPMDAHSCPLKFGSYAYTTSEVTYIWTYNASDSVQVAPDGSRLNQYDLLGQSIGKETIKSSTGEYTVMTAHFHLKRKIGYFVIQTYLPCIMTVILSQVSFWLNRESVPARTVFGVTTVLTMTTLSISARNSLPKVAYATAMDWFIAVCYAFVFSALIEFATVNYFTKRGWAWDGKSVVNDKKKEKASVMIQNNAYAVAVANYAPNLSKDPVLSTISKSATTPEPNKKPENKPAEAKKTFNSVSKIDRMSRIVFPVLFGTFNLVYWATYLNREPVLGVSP
Sequence of human recombinant α2β3γ2 GABAA receptor (P28472 26-473): as the sequence (P28472 26-473) above
Sequence of human recombinant α2β3γ2 GABAA receptor (P18507 40-475 partner): as the sequence (P18507 40-475) above
Sequence of human recombinant α2β2γ2 GABAA receptor (P47869 29-451): as the sequence (P47869 29-451) above
Sequence of human recombinant α2β2γ2 GABAA receptor (P47870 25-512 limits assumed): as the sequence (P47870 25-512 limits assumed) above
Sequence of human recombinant α2β2γ2 GABAA receptor (P18507 40-475 partner): as the sequence (P18507 40-475) above

Take `C[C@@]1(O)CC[C@H]2[C@H](CC[C@@H]3[C@@H]2CC[C@]2(C)[C@@H](C(=O)Cn4cc(C#N)cn4)CC[C@@H]32)C1` [zuranolone, 3α-Hydroxy-3β-methyl-21-(4-cyano-1H-pyrazol-1’-yl)-19-nor-5β-pregnan-20-one]: the “effects at 8 cardiac ion channels” value in data set [1] is “no significant effects”. The EC50 in data set [2] was 118 nM; in data set [7] it was 1260 nM; in data set [8], 516 nM; in [9], 298 nM; in data set [12], 135 nM; in [13], 390 nM. Further, the EC50 was determined as 293 nM in [14]; 844 nM in data set [18]; 430 nM in data set [19]; 184 nM in data set [21]; 780 nM in [24]. Also, the Emax in data set [2] (CHO) is 556%; in [9] (HEK293), 534%; in [13] (HEK293) it was 684%; in data set [14] (HEK293) it was 291%. Moreover, the figures for the tonic current density in data set [3] (0.1 μM) and in data set [3] (1 μM) were 2.48 ± 0.7 pA/pF and 5.55 ± 1.3 pA/pF, respectively. Also, the sIPSC amplitude in data set [3] (0.1 μM) was 99 ± 26 pA; in data set [3] (1 μM) it was 57 ± 7 pA. The values for the sIPSC decay in [3] (0.1 μM) and in [3] (1 μM) were 10 ± 1 ms and 24 ± 4 ms, respectively. Besides, in data set [3] (following zuranolone exposure), the sIPSC frequency entry is listed as “no change”. Further, the tolerability result in data set [4] (oral administration) was “generally well tolerated”. The “pharmacokinetics following oral administration” value in data set [4] is given as “predictable pharmacokinetics”. Also, the “time of maximum plasma concentration (Cmax) post dose” value in data set [5] (10 mg/kg IP) and in [5] (10 mg/kg PO) was 30 min throughout. In addition, the Cmax in data set [5] (ip) was determined as 3200 ng/mL; in [5] (po), 1340 ng/mL. In addition, the figures for the bioavailability in data set [5] (ip) and in data set [5] (po) were 89% and 62%, respectively. Moreover, the “inhibition of radioligand binding” value was 87% in data set [6] and 57% in [17]. Besides, the “latency to tonic seizures” value in data set [10] (mouse, 0.3 mg/kg PO, non-significant trend (p = 0.06)) is 1033 ± 179 s; in data set [10] (mouse, 1, 3, and 10 mg/kg PO, 60 min prior to 120 mg/kg PTZ), ≥ 1688 ± 56 s. In addition, the antagonist activity in data set [11] was 96%. In addition, the brain concentrations in data set [15] was 60 to 143 ng/g. In [16] (0.3 mg/kg PO), the “sleep or wake time” value is recorded as “No changes in sleep or wake time”. Besides, the “β-band EEG power relative to vehicle” value in [16] (0.3 mg/kg PO, p = 0.58) was “did not elicit a significant increase”. Also, in data set [16] (3 mg/kg PO), the “time of β-band EEG power peak post dose” value is “approximately 0.5 h”. Besides, the “β-band EEG power at one hour vs vehicle” value in data set [16] (3 mg/kg PO, p < 0.0005) was “significantly greater than vehicle”; in data set [16] (20 mg/kg PO, p = 0.79) it was “not significantly different from vehicle”. For the same compound, the values for the sleep time entry in data set [16] (3 mg/kg PO) and in data set [16] (20 mg/kg PO) were “increased sleep time during the first hour” and “increased time spent in sleep during all three hours”, respectively. For the same compound, the “time of β-band EEG power peak” value in [16] (20 mg/kg PO) is ≤ 30 min. In data set [18] (α1β2γ2, coapplied with 100 nM DZP), the “concentration required to potentiate the current greater than 150%” value turned out to be 10 nM. Moreover, the “interaction of zuranolone and DZP by isobolographic analysis” value in data set [18] (α1β2γ2, coapplied zuranolone and DZP) was “synergistically”. Besides, the maximal potentiation is 1084% in data set [18] (α1β2γ2, in the presence of 100 nM DZP) and 511% in [18] (α1β2γ2, without DZP). In addition, in data set [18], the “concentration applied alone required to reach 150% effect level” value amounted to 315 nM. The concentration at 60 min in data set [20] (0.3 mg/kg) was found to be 22 ng/mL; in data set [20] (3 mg/kg) it was 301 ng/mL; in data set [20] (20 mg/kg), 1470 ng/mL. Further, in data set [22], the “selectivity for GABAA receptors vs other ion channel and hormone receptors” value is recorded as “selective”. For the same compound, the “effects at 22 nuclear hormone receptors” value in data set [23] was “no significant effects”.

In the case of `CN1C(=O)CN=C(c2ccccc2)c2cc(Cl)ccc21` [DZP, diazepam, reference compound], the “potentiation of current when applied alone” value in [12] (α4β3δ, DZP alone) is reported as “did not potentiate”. Also, in data set [18] (100 nM DZP alone, α1β2γ2, 2 μM GABA), the “enhancement of GABA currents” value was found to be 104%. Further, in data set [18], the “concentration applied alone required to reach 150% effect level” value is 360 nM.

With `O=S(=O)(O)C1CCNCC1` [P4S, piperidine-4-sulphonic acid], the EC50 in data set [25] (P4S alone) was 45000 nM and 44500 nM; in data set [25] (with 200 nM zuranolone) it was 25200 nM. In data set [25] (P4S alone, normalized to maximum current evoked by saturating GABA (100 μM)), the “Emax of P4S” value is 25%.

Source of the values: article PMC8265595 (Neuropharmacology, 2020).
